From ChEMBL document CHEMBL5356931, “Medicinal chemistry approaches to target the MNK-eIF4E axis in cancer” (RSC Med Chem, 2023) come the findings set out here.

The structures appear in SMILES notation. Converted amounts (≈) assume the structure as drawn. Where only a bound is given, the exact number is not on record here.

The term IC50 denotes the concentration needed to halve the response being measured. Higher therefore signals weaker potency in that assay. For orientation: solubility means the concentration that dissolves in the medium under given conditions. For orientation: inhibition means how much of the control response was suppressed. Low values mean a weak effect, high ones a strong effect. What is called Kd is the concentration at which binding is half-saturated. Usually half-life stands for the time in which the quantity being followed falls by half. Broadly, the AUC is the area under the concentration-time curve, a measure of exposure. A high value points to more exposure.

The target of series [1] is T1, Tyrosine-protein kinase ABL1 (Homo sapiens, UniProt P00519). Briefly: Inhibition of ABL1 (unknown origin).
T1 sequence (P00519 whole entry): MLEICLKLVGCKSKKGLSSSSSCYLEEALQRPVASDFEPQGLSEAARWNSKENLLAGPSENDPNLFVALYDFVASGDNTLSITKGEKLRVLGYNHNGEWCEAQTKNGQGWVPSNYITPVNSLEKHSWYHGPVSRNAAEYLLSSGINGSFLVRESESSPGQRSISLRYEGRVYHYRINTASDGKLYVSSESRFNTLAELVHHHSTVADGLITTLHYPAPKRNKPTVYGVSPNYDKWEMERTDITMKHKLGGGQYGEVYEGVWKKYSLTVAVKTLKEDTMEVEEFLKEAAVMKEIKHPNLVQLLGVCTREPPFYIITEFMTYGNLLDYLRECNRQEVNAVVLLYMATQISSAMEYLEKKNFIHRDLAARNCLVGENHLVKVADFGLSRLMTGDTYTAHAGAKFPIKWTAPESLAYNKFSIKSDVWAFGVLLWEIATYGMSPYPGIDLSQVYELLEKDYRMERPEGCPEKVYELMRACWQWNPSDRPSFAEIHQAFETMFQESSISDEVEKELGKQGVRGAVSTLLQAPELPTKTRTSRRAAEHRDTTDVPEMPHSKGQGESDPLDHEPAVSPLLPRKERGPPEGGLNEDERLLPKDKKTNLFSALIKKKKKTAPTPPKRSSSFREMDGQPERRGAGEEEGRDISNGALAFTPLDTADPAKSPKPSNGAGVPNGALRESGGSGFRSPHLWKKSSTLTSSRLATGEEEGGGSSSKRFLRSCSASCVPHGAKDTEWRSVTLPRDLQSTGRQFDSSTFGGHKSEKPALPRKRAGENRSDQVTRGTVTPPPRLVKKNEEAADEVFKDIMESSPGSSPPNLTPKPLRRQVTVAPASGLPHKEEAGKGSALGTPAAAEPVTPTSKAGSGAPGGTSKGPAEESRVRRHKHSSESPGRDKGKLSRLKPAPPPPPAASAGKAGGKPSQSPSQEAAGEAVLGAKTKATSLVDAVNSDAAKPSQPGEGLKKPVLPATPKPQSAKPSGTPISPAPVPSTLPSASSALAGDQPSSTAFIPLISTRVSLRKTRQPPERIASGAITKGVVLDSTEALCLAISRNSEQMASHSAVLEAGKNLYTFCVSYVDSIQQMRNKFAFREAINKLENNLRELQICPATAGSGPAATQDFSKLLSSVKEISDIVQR
Series [2] is described as follows: Solubility of compound at pH 7.4. The series is classed as physicochemical. The settings on record: buffer.
Series [3] has as its target T1, Tyrosine-protein kinase ABL1. Briefly: Inhibition of ABL1 (unknown origin) relative to control. The settings on record: concentration not given here.
For series [4], the target named is Proto-oncogene tyrosine-protein kinase receptor Ret (Homo sapiens, UniProt P07949). Briefly: Inhibition of RET (unknown origin).
Sequence of Proto-oncogene tyrosine-protein kinase receptor Ret (P07949 whole entry): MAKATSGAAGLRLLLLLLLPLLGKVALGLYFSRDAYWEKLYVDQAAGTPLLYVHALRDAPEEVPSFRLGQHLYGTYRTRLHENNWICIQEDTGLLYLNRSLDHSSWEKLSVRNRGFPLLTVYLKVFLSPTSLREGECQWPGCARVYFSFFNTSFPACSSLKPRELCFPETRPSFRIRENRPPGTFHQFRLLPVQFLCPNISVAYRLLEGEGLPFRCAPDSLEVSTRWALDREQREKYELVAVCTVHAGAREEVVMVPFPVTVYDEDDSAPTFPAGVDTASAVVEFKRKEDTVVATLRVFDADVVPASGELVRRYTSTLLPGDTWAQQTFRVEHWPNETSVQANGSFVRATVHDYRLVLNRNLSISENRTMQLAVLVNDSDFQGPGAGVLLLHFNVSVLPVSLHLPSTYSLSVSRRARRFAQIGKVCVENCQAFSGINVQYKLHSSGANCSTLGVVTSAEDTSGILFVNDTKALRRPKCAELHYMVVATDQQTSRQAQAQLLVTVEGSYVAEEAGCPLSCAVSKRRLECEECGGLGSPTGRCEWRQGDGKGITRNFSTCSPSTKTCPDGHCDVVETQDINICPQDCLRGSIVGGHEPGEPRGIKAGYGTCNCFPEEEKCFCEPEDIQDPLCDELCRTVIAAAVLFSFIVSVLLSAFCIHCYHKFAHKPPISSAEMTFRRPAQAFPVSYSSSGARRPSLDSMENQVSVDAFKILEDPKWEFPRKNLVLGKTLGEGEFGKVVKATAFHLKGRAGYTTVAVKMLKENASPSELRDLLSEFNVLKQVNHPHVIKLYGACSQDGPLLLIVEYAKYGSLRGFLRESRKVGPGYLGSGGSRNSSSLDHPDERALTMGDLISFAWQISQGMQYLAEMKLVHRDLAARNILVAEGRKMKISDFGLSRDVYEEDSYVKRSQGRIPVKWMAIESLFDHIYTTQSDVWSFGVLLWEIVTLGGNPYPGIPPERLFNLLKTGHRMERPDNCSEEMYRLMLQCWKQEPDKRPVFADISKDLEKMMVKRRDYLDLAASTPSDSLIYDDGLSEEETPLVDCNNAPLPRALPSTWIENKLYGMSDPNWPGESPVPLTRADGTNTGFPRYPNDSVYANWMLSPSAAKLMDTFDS
Series [5] concerns the target T2, Receptor-type tyrosine-protein kinase FLT3 (Homo sapiens, UniProt P36888).
T2 sequence (P36888 whole entry): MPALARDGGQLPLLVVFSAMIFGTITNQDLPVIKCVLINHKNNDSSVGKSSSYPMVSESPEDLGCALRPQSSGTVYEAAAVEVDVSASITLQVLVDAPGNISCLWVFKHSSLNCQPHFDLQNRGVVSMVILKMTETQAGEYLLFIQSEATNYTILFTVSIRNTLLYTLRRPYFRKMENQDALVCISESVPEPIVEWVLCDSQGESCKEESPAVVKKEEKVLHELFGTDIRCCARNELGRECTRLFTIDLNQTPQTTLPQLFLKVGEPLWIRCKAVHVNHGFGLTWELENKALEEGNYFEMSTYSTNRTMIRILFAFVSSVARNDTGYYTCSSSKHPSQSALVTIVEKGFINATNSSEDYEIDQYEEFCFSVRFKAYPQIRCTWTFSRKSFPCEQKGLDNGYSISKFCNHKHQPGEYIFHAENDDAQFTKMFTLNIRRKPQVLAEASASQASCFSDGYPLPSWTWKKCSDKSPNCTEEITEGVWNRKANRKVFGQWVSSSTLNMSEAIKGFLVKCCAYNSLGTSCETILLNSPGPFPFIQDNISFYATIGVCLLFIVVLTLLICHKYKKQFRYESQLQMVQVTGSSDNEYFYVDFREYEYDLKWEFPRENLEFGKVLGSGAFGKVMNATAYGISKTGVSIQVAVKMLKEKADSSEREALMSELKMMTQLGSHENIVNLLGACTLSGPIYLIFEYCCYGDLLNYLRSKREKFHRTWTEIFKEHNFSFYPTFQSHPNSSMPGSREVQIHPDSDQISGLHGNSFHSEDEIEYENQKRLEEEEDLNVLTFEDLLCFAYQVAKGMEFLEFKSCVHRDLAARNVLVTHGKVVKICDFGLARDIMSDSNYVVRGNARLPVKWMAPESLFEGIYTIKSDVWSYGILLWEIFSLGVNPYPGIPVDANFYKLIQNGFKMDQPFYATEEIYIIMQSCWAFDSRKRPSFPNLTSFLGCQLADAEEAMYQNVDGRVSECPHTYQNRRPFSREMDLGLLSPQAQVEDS
Description: Inhibition of FLT3 (unknown origin).

For series [6], the target named is Vascular endothelial growth factor receptor 2 (Homo sapiens, UniProt P35968). Briefly: Inhibition of VEGFR2 (unknown origin).
Sequence of Vascular endothelial growth factor receptor 2 (P35968 whole entry): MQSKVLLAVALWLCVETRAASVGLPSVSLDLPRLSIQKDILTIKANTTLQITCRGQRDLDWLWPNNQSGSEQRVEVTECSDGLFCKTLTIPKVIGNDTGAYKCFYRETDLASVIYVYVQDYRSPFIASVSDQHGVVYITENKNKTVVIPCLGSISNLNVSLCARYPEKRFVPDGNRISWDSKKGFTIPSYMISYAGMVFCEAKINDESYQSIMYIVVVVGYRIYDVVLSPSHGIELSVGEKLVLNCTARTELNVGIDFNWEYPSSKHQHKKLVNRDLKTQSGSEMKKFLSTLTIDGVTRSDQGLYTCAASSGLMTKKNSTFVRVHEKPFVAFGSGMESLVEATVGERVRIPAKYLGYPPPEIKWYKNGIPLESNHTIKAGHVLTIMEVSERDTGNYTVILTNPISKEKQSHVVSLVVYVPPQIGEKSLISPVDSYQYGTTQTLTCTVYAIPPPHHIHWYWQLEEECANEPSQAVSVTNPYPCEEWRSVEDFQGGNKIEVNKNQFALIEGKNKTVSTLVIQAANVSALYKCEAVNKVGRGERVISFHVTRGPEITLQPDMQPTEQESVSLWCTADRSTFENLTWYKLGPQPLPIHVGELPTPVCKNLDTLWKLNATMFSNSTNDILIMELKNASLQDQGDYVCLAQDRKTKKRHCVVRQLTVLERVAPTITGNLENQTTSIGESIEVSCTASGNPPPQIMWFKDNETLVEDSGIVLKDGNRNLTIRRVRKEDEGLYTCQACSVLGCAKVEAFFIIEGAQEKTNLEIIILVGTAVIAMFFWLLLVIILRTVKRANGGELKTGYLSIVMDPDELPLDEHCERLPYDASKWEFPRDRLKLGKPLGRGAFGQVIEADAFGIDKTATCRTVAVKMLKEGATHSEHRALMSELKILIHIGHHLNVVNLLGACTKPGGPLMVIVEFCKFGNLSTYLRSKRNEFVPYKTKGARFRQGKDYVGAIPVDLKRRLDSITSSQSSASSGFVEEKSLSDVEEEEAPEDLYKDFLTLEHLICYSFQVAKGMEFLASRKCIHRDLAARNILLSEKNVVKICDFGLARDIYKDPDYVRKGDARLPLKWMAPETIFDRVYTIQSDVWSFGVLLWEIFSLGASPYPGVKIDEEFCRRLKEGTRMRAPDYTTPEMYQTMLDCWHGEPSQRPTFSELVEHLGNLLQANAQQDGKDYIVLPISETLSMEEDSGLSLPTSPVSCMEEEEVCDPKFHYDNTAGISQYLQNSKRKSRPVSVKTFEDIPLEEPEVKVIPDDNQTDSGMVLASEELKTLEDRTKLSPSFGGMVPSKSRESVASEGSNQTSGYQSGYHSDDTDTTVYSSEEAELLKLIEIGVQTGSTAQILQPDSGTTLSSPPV
In series [7] the target is T3, Eukaryotic translation initiation factor 4E (Homo sapiens, UniProt P06730). Briefly: Inhibition of eIF4E phosphorylation in human HeLa cells. The class given is cell-based.
T3 sequence (P06730 whole entry): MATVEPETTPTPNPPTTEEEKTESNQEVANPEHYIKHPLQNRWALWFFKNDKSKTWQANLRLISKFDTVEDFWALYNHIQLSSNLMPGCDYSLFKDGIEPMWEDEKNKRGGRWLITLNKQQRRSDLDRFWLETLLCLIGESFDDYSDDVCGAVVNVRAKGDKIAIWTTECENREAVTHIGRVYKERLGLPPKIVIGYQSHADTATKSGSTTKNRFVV
Series [8] deals with MAP kinase-interacting serine/threonine-protein kinase 1 (Homo sapiens) (UniProt Q9BUB5). Briefly: Inhibition of MNK1 (unknown origin) relative to control. The settings on record: concentration not given here.
Sequence of MAP kinase-interacting serine/threonine-protein kinase 1 (Homo sapiens) (Q9BUB5 whole entry, looked up): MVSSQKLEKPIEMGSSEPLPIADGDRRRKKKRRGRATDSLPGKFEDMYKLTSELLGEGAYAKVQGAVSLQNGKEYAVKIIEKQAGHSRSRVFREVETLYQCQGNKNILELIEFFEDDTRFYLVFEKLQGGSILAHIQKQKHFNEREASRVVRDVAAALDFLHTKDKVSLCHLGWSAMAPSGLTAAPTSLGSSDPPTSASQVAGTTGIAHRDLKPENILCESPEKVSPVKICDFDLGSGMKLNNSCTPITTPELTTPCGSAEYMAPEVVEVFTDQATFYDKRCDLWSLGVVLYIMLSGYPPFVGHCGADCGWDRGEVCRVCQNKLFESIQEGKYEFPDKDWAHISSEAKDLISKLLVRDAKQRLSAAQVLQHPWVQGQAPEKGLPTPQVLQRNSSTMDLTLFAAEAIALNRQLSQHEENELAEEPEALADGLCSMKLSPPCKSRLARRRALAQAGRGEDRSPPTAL
Series [9] is described as follows: Solubility of the compound. The series is classed as physicochemical.
The subject of series [10] is K562. Description: animal or person. The note with it: Mus musculus, K562, read-out: TGI.
In series [11] the test system is K562. Description: animal or person. The note with it: Mus musculus, K562, read-out: TGI. The source holds these as a separate data set.
Series [12] deals with MAP kinase-interacting serine/threonine-protein kinase 2 (Homo sapiens, UniProt Q9HBH9). Description: Inhibition of MNK2 (unknown origin).
Sequence of MAP kinase-interacting serine/threonine-protein kinase 2 (Q9HBH9 whole entry): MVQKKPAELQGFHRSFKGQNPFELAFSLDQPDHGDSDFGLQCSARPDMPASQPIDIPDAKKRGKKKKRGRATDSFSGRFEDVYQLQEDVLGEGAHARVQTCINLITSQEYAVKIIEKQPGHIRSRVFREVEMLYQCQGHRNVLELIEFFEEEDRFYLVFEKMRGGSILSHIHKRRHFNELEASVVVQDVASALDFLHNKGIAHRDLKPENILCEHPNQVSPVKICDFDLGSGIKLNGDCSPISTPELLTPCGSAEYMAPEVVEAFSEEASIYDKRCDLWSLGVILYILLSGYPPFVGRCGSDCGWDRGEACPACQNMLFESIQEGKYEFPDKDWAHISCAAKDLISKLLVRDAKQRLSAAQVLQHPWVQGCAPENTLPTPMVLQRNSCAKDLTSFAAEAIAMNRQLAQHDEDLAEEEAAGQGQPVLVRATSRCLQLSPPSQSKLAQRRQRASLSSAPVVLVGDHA
Series [13] addresses T3, Eukaryotic translation initiation factor 4E. Description: Binding affinity to eIF4E (unknown origin) assessed as dissociation constant.
Series [14] in a line: Half life in CD-1 mouse at 5 mg/kg, iv. The series is classed as ADME, organism-based, CD1. The settings on record: in vivo.
Series [15] in a line: Drug exposure in mouse at 5 mg/kg,po. The series is classed as ADME, organism-based. On the set-up: dose 5 mg/kg, route po. The settings on record: in vivo. In short, it runs like this: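 Mice received a single oral dose of 5 mg kg⁻¹. Exposure was described by oral bioavailability F (%), Cmax (ng mL⁻¹) and AUC0−t (last) (ng h mL⁻¹).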

In turn, `CCN1CCN(Cc2ccc(NC(=O)CNc3ccc(-c4cccnc4)cc3)cc2C(F)(F)F)CC1` registered a half-maximal inhibitory concentration (IC50) in series [1] above 10000 nM.
`CC(C)Oc1cc(-c2cccnc2)ccc1C(N)=O` had a solubility in [2] of 45 µg/mL (≈ 176 µM).
Regarding `CN1CCN(Cc2ccc(NC(=O)CNc3ccc(-c4ccc(NC(=O)C5CC5)nc4)cc3F)cc2C(F)(F)F)CC1`, the inhibition in series [3] and in [8] was above 90% in each case. For the same compound, the 50% inhibitory concentration (IC50) in [4] is below 24 nM; in series [5], below 24 nM; in [6] it was below 24 nM; in series [7], 280 nM.
In [9], `CN1CCN(C(=O)c2ccc(-c3cn4c(-c5ccc(O)cc5)cnc4cn3)cc2)CC1` returned a solubility of 144 µg/mL (≈ 348 µM).
The same measure, in the same setting: as for `O=C(c1ccc(-c2cn3c(-c4ccc(O)cc4)cnc3cn2)cc1)N1CCOCC1`, the figure is 11.5 µg/mL (≈ 28.7 µM).
Take `N#Cc1ccc(-c2cnc3ccc(-c4ccc(C(=O)N5CCOCC5)cc4)cn23)cc1` [TINODASERTIB]: the inhibition in vivo at 50 mg/kg in the series with K562 [10] came to 110%. In addition, the inhibition in vivo at 25 mg/kg in the series on K562 [11] is 107%.
Regarding `CC(=O)N1CCN(C(=O)c2ccc(-c3cn4c(-c5ccc(O)cc5)cnc4cn3)cc2)CC1`, the solubility in [9] was 144 µg/mL (≈ 326 µM).
`CN1CCN(C(=O)c2ccc(-c3ccc4ncc(-c5ccc(C#N)cc5)n4n3)cc2)CC1` came in with an IC50 in series [12] of 30 nM.
`NC(=O)c1ncn([C@@H]2O[C@H](CO)[C@@H](O)[C@H]2O)n1` [RIBAVIRIN]: the Kd in series [13] was determined as 8400 nM.
As for `CCN1CCN(Cc2ccc(NC(=O)CNc3ccc(-c4ccc(NC(=O)C5CC5)nc4)cc3)cc2C(F)(F)F)CC1`, the IC50 in series [4], in series [5] and in series [6] was below 24 nM each time. Also, the half-life in series [14] was 2.1 h.
With `CCN1CCN(Cc2ccc(NC(=O)COc3ccc(-c4cccnc4)cc3)cc2C(F)(F)F)CC1`, the IC50 in [1] is above 10000 nM.
In turn, `CN1CCN(C(=O)c2ccc(-c3cn4c(-c5ccc(C(=O)NO)cc5)cnc4cn3)cc2)CC1` came in with an IC50 in [12] of 30 nM.
In [15], `CC(C)Oc1cc(-c2cncc(-c3cnn(C4COC4)c3)c2)ccc1C(N)=O` had an area under the curve (AUC) of 2080 ng·h/mL. The same compound had a concentration for half-maximal inhibition (IC50) in series [7] of 200 nM. In series [8], this compound gave an inhibition above 90%.
